The results in this text go back to paper PMC9727797 (Molecular Biology of the Cell, 2022).

For one assay, the system named is RPE-1 cells. The assay is described as follows: Live cell imaging of metaphase duration. Format: cell-based, human. To be noted: Munesib-1 50 µM, Fift-IN and GW108X 25 µM.
A further assay deals with KIRC-1 cells. Nature of the assay: Preanaphase spindle monopolarity, KIRC-1 cells. Format: cell-based, human. The following applies: 25 µM. In a few lines:
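TP53–/– RPE-1 and KIRC-1 cells were grown in DMEM with 10% FBS, penicillin and streptomycin; KIRC-1 medium also contained 10 μM STLC. Cells on coverslips were treated overnight with increasing test-compound concentrations or DMSO. They were then methanol-fixed and stained for KIF15, tubulin and DNA. Preanaphase spindles were scored monopolar or bipolar, in triplicate with n = 100 per replicate (± SEM).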

The target of the next assay is T1, KIF15-N700 (Homo sapiens, UniProt Q9NS87).
T1 sequence (Q9NS87 1-700 limits assumed): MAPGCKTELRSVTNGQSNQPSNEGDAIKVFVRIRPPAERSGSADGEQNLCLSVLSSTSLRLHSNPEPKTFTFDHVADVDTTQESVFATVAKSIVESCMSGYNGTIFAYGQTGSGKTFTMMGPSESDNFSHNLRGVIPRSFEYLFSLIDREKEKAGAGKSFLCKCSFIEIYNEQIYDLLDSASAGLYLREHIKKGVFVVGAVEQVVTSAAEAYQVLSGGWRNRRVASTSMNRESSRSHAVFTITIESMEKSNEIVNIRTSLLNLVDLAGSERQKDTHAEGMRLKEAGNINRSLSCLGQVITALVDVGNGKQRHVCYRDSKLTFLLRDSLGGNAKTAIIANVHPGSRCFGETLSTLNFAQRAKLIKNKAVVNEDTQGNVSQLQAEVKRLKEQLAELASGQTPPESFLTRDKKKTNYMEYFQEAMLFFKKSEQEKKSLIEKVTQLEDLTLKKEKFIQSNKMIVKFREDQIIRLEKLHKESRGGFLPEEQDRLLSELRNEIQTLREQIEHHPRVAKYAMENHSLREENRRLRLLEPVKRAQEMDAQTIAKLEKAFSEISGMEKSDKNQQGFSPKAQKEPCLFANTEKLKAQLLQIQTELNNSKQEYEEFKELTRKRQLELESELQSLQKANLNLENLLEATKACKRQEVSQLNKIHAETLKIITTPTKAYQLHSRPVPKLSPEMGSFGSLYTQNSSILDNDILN
The assay is described as follows: Microtubule gliding assay. Format: biochemical. The following applies: 25 µM, singlicate. The procedure, abridged:
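His6-KIF15-N700 was expressed in High Five insect cells, then purified by Ni-NTA and Superdex 200 gel filtration. Microtubule gliding was imaged every 5 s for 1 min at 100×. Velocity was taken as distance travelled in 1 min, from ≥15 microtubules at each of three slide locations (n ≥ 50 per slide). Concentration-response curves used eight concentrations from 10 nM up to 30 or 100 µM, in triplicate. Single-point derivative tests used 25 µM.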

The subject of the next assay is TP53–/– RPE-1 cells. Nature of the assay: STLC selection. To be noted: 24 d; 10 μM STLC; some cells acquired resistance and formed colonies. Format: cell-based, human.

On to `O=C1Nc2ccc(C(=O)c3ccco3)cc2/C1=C/c1cc(Cl)c(O)c(Cl)c1` [GW108X, reference compound], for which the “metaphase duration (metaphase plate formation until anaphase onset)” value in the assay on RPE-1 cells is “significant increase in metaphase duration”.
For the molecule `CSc1ncc2c(n1)-c1ccc(C(=O)N3CCNCC3)cc1N(C)S2(=O)=O` [M-205, (6-methyl-2-(methylthio)-5,5-dioxido-6H-benzo[c]pyrimido[4,5-e][1,2]thiazin-8-yl)(piperazin-1-yl)methanone], in the assay with KIRC-1 cells, the “monopolarity index compared with the parent compound” value is given as “substantially increased the monopolarity index”.
Regarding `CSc1ncc2c(n1)-c1ccc(CO)cc1N(C)S2(=O)=O` [M-206, 8-(hydroxymethyl)-6-methyl-2-(methylthio)-6H-benzo[c]pyrimido[4,5-e][1,2]thiazine 5,5-dioxide], the “% inhibition of KIF15 microtubule gliding activity” value at KIF15-N700 is “blocked KIF15 activity as effectively as Munesib-1”.
With `N[C@@H](CSC(c1ccccc1)(c1ccccc1)c1ccccc1)C(=O)O` [STLC, S-trityl-L-cysteine], the “cell killing by STLC alone” value in the assay with TP53–/– RPE-1 cells is listed as “killed the majority”.
With `CSc1ncc2c(n1)-c1ccc(C(=O)O)cc1N(C)S2(=O)=O` [M-201, 6-methyl-2-(methylthio)-6H-benzo[c]pyrimido[4,5-e][1,2]thiazine-8-carboxylic acid 5,5-dioxide], the “% inhibition of KIF15 microtubule gliding activity” value on KIF15-N700 is “blocked KIF15 activity as effectively as Munesib-1”.
